Measured values as given in ChEMBL document CHEMBL1148511, “Novel 5-azaindole factor VIIa inhibitors” (Bioorg Med Chem Lett, 2006).

Assays:
[1] = biological target: Coagulation factor VII/tissue factor (Homo sapiens) (UniProt P08709+P13726); assay: Selectivity for F7a/TF over trypsin; type: protein-complex assay
Summary of the method: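 Trypsin (10 nM) was tested without CaCl2, using Tosyl-Gly-Pro-Lys-pNA at Km. Readout was kinetic A405, and Ki was fitted with the Morrison tight-binding equation.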

[2] = biological target: Coagulation factor VII and X (Homo sapiens) (UniProt P00742+P08709); assay: Selectivity for F7a/TF over F10a; type: protein assay
Summary of the method: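 Reactions were started with pNA substrate at Km and read as A405 over time. Ki was fitted with the Morrison tight-binding equation.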

[3] = biological target: Thrombin and coagulation factor VII (Homo sapiens) (UniProt P00734+P08709); assay: Selectivity for F7a/TF over F2a; type: protein assay
Summary of the method: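 FVIIa (7 nM) with soluble tissue factor (11 nM) was run in 1.5 mM EDTA. Thrombin (12.7 nM) was run in 1 mM EDTA with Tosyl-Gly-Pro-Lys-pNA at Km. Hydrolysis was followed at 405 nm, and apparent Ki came from a Morrison equation fit.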

Coagulation factor VII = biological target: T1, Coagulation factor VII (Homo sapiens, UniProt P08709); assay: Binding affinity to F7a/TF complex; type: protein-complex assay
T1 sequence (P08709 whole entry): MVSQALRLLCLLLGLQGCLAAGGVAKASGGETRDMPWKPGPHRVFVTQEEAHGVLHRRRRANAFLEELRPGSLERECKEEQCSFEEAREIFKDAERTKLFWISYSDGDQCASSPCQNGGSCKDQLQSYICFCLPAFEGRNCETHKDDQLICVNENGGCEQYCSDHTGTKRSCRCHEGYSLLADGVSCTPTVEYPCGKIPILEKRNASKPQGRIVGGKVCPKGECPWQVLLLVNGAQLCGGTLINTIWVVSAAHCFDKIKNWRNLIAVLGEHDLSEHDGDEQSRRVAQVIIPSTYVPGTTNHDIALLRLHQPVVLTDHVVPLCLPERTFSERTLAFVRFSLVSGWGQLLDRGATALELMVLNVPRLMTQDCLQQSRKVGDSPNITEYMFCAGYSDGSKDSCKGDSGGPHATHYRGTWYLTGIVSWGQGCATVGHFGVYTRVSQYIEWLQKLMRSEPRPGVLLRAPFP

Prothrombin = Prothrombin (Homo sapiens, UniProt P00734); assay: Binding affinity to F2a
Coagulation factor X = Coagulation factor X (Homo sapiens, UniProt P00742); assay: Binding affinity to F10a
[4] = Binding affinity to trypsin; design: species or system Homo sapiens

Chain of Coagulation factor X (P00742 41-179 limits assumed): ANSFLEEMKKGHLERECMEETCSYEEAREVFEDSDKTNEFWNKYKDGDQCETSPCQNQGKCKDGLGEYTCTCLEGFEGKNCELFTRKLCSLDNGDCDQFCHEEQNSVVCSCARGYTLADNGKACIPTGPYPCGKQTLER
Chain of Coagulation factor X (P00742 235-488 limits assumed): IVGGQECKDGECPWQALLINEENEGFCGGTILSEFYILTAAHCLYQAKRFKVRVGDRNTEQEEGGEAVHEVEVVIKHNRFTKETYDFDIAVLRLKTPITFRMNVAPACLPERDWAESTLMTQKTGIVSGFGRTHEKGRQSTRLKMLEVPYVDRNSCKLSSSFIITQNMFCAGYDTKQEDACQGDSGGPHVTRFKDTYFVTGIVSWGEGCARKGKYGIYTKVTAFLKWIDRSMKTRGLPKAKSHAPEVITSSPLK

Ratio Ki [1]	Ratio Ki [2]	Ratio Ki [3]	Ki (Coagulation factor VII) [nM]	Ki (Prothrombin) [nM]	Ki (Coagulation factor X) [nM]	Ki [4] [nM]	SMILES
26	46	24	–	–	–	–	O=C(Cc1ccccc1)NCc1cccc(-c2cccc(-c3cc4c[nH]ccc-4n3)c2O)c1
120	429	169	–	–	–	–	O=C(NCCc1cccs1)NCc1cccc(-c2cccc(-c3cc4c[nH]ccc-4n3)c2O)c1
1150	923	1150	130	–	–	–	O=C(NCc1cccc(-c2cccc(-c3cc4c[nH]ccc-4n3)c2O)c1)Nc1cccc(F)c1
1360	382	1360	110	–	–	–	O=C(NCc1cccc(-c2cccc(-c3cc4c[nH]ccc-4n3)c2O)c1)Nc1ccc(F)cc1
1100	966	2240	58	–	–	–	O=C(NCc1cccc(-c2cccc(-c3cc4c[nH]ccc-4n3)c2O)c1)Nc1ccc(C(=O)O)cc1
455	455	455	330	–	–	–	O=C(NCc1cccc(-c2cccc(-c3cc4c[nH]ccc-4n3)c2O)c1)Nc1ccc(F)c(F)c1
–	–	–	–	71500	125000	46500	NC(=O)NCc1cccc(-c2cccc(-c3cc4c[nH]ccc-4n3)c2O)c1
1	1	1	130000	–	–	–	CN1CCN(C(=O)NCc2cccc(-c3cccc(-c4cc5c[nH]ccc-5n4)c3O)c2)CC1
2630	2630	2630	–	–	–	–	O=C(NCc1cccc(-c2cccc(-c3cc4c[nH]ccc-4n3)c2O)c1)Nc1ccccc1Cl
1500	1700	1200	100	–	–	–	O=C(NCc1cccc(-c2cccc(-c3cc4c[nH]ccc-4n3)c2O)c1)Nc1ccc(F)cc1F
3190	1720	3190	47	–	–	–	COc1ccccc1NC(=O)NCc1cccc(-c2cccc(-c3cc4c[nH]ccc-4n3)c2O)c1
935	635	968	155	–	–	–	O=C(NCc1cccc(-c2cccc(-c3cc4c[nH]ccc-4n3)c2O)c1)Nc1cccnc1
181	388	343	335	–	–	–	CCCCCNC(=O)NCc1cccc(-c2cccc(-c3cc4c[nH]ccc-4n3)c2O)c1
1150	623	769	–	–	–	–	O=C(NCc1cccc(-c2cccc(-c3cc4c[nH]ccc-4n3)c2O)c1)Nc1ccsc1
16	10	16	9500	–	–	–	O=C(Cc1c(F)cccc1F)NCc1cccc(-c2cccc(-c3cc4c[nH]ccc-4n3)c2O)c1
495	789	305	–	–	–	–	CC(=O)c1ccc(NC(=O)NCc2cccc(-c3cccc(-c4cc5c[nH]ccc-5n4)c3O)c2)cc1
1500	1600	1500	100	–	–	–	COc1cccc(NC(=O)NCc2cccc(-c3cccc(-c4cc5c[nH]ccc-5n4)c3O)c2)c1

Ratio Ki [1]	Ratio Ki [2]	Ratio Ki [3]	Ki (Coagulation factor VII) [nM]	Ki (Prothrombin) [nM]	Ki (Coagulation factor X) [nM]	Ki [4] [nM]	SMILES
34	149	107	610	–	–	–	O=C(NCc1cccc(-c2cccc(-c3cc4c[nH]ccc-4n3)c2O)c1)C(CO)c1cccnc1 (configuration not stated)
181	181	181	830	–	–	–	O=C(NCc1cccc(-c2cccc(-c3cc4c[nH]ccc-4n3)c2O)c1)Nc1cc(F)cc(F)c1
2180	2700	3940	33	–	–	–	O=C(NCc1cccc(-c2cccc(-c3cc4c[nH]ccc-4n3)c2O)c1)Nc1c(F)cccc1F
2170	2170	2000	60	–	–	–	CC(=O)c1cccc(NC(=O)NCc2cccc(-c3cccc(-c4cc5c[nH]ccc-5n4)c3O)c2)c1
57	136	470	220	–	–	–	O=C(NCc1cccc(-c2cccc(-c3cc4c[nH]ccc-4n3)c2O)c1)C(CO)c1ccccc1 (configuration not stated)
375	653	750	72	–	–	–	O=C(NCc1cccc(-c2cccc(-c3cc4c[nH]ccc-4n3)c2O)c1)N(O)Cc1ccccc1
538	600	938	–	–	–	–	O=C(NCc1cccc(-c2cccc(-c3cc4c[nH]ccc-4n3)c2O)c1)Nc1cccs1
56	67	56	2700	–	–	–	O=C(NCc1cccc(-c2cccc(-c3cc4c[nH]ccc-4n3)c2O)c1)Nc1ccccn1
96	417	174	270	–	–	–	O=C(NCCc1ccccc1)NCc1cccc(-c2cccc(-c3cc4c[nH]ccc-4n3)c2O)c1
2630	1930	2460	57	–	–	–	O=C(NCc1cccc(-c2cccc(-c3cc4c[nH]ccc-4n3)c2O)c1)Nc1ccccc1F
1590	705	1020	88	–	–	–	COc1ccc(NC(=O)NCc2cccc(-c3cccc(-c4cc5c[nH]ccc-5n4)c3O)c2)cc1
2030	1010	2110	61.5	–	–	–	O=C(NCc1cccc(-c2cccc(-c3cc4c[nH]ccc-4n3)c2O)c1)Nc1ccccc1
57	80	68	850	–	–	–	O=C(NCc1cccc(-c2cccc(-c3cc4c[nH]ccc-4n3)c2O)c1)C(O)c1ccccc1 (configuration not stated)
–	–	–	–	–	–	3600	N=C(N)c1ccc2[nH]c(-c3cccc(-c4cc(CNC(N)=O)ccc4O)c3O)nc2c1
5000	2640	3180	28	–	–	–	COc1ccc(NC(=O)NCc2cccc(-c3cccc(-c4cc5c[nH]ccc-5n4)c3O)c2)c(OC)c1
9	3	5	17000	–	–	–	O=C(NCc1cccc(-c2cccc(-c3cc4c[nH]ccc-4n3)c2O)c1)N1CCCC1
